ChEMBL document CHEMBL1146219, “Synthesis and evaluation of novel radioiodinated benzamides for malignant melanoma” (J Med Chem, 2007)

How the values were obtained:
[1] = Displacement of [3H]DTG from sigma 2 receptor in guinea pig brain membrane; format: cell membranes, Cavia porcellus
Procedure, shortened: (§1)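 Guinea pig brain membranes, incubated in duplicate for 2 h at 25 °C in Tris-HCl pH 8.0. Benzamide 10⁻¹⁰ to […] against 2 nM [³H]-(+)-pentazocine (σ₁) or 2 nM [³H]DTG plus 100 nM (+)-pentazocine (σ₂). Nonspecific binding defined with 1 µM haloperidol. GF/B filtration, bound activity by β-scintillation counting, giving IC50 then Ki. Full curves run only where 10⁻⁵ M inhibited >90%.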

[2] = Lipophilicity, log P at pH 7.5; format: physicochemical; settings: buffer
[3] = biological target: Sigma non-opioid intracellular receptor 1 (Cavia porcellus, UniProt Q60492); test: Displacement of [3H](+)-pentazocine from sigma 1 receptor in guinea pig brain membrane; format: cell membranes; procedure, shortened: as §1
Chain of Sigma non-opioid intracellular receptor 1 (Q60492 whole entry): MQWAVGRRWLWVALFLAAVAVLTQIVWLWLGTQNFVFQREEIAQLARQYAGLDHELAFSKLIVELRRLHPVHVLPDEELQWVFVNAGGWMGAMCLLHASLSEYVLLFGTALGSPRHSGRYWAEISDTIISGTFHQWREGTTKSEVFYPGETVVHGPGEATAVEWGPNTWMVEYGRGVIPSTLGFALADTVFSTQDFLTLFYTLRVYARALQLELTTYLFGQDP

[4] = Biodistribution in melanoma of B16F0 tumor bearing C57BL/6J mouse at 0.37-0.74 MBq, iv after 24 hrs; format: ADME, organism-based, B16-F0; settings: in vivo
Procedure, shortened: (§2)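 Female C57BL/6J mice (15-18 g) were given B16F0 cells subcutaneously in the left flank (0.1 mL of 3 × 10⁶ viable cells/mL in Ca²⁺/Mg²⁺-free PBS) at 6-7 weeks and used after ten days. [¹²³I]benzamide (0.37-0.74 MBq, 100 µL, saline) was injected via the tail vein. Groups of n = 5 were killed by CO₂ and cervical dislocation. Organs were weighed and γ-counted, and the carcass was counted too.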

Heart [5] = test: Biodistribution in heart of B16F0 tumor bearing C57BL/6J mouse at 0.37-0.74 MBq, iv after 1 hr; format: ADME, organism-based; settings: in vivo; procedure, shortened: as §2
Heart [6] = test: Biodistribution in heart of B16F0 tumor bearing C57BL/6J mouse at 0.37-0.74 MBq, iv after 6 hrs; format: ADME, organism-based; settings: in vivo; procedure, shortened: as §2
Heart [7] = test: Biodistribution in heart of B16F0 tumor bearing C57BL/6J mouse at 0.37-0.74 MBq, iv after 24 hrs; format: ADME, organism-based; settings: in vivo; procedure, shortened: as §2
Brain [8] = test: Biodistribution in brain of B16F0 tumor bearing C57BL/6J mouse at 0.37-0.74 MBq, iv after 24 hrs; format: ADME, organism-based; settings: in vivo; procedure, shortened: as §2
Liver [9] = test: Biodistribution in liver of B16F0 tumor bearing C57BL/6J mouse at 0.37-0.74 MBq, iv after 24 hrs; format: ADME, organism-based; settings: in vivo; procedure, shortened: as §2
[10] = Biodistribution in melanoma of B16F0 tumor bearing C57BL/6J mouse at 0.37-0.74 MBq, iv after 1 hr; format: ADME, organism-based, B16-F0; settings: in vivo; procedure, shortened: as §2
Blood [11] = test: Biodistribution in blood of B16F0 tumor bearing C57BL/6J mouse at 0.37-0.74 MBq, iv after 24 hrs; format: ADME, organism-based; settings: in vivo; procedure, shortened: as §2
Kidney [12] = test: Biodistribution in kidney of B16F0 tumor bearing C57BL/6J mouse at 0.37-0.74 MBq, iv after 24 hrs; format: ADME, organism-based; settings: in vivo; procedure, shortened: as §2
Liver [13] = test: Biodistribution in liver of B16F0 tumor bearing C57BL/6J mouse at 0.37-0.74 MBq, iv after 6 hrs; format: ADME, organism-based; settings: in vivo; procedure, shortened: as §2
Lung [14] = test: Biodistribution in lung of B16F0 tumor bearing C57BL/6J mouse at 0.37-0.74 MBq, iv after 6 hrs; format: ADME, organism-based; settings: in vivo; procedure, shortened: as §2
Lung [15] = test: Biodistribution in lung of B16F0 tumor bearing C57BL/6J mouse at 0.37-0.74 MBq, iv after 24 hrs; format: ADME, organism-based; settings: in vivo; procedure, shortened: as §2
[16] = Biodistribution in melanoma of B16F0 tumor bearing C57BL/6J mouse at 0.37-0.74 MBq, iv after 6 hrs; format: ADME, organism-based, B16-F0; settings: in vivo
Procedure, shortened: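 Female C57BL/6J mice (15-18 g) carrying s.c. B16F0 flank tumors (0.1 mL of 3 × 10⁶ viable cells per mL in Ca²⁺/Mg²⁺-free PBS, inoculated at 6-7 weeks, used 10 days later). [¹²³I]tracer 0.37-0.74 MBq in saline, 100 µL, tail-vein i.v. Groups of n = 5 killed at 1-72 h. Organs weighed and γ-counted, carcass activity also counted, values as %ID/g.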

Blood [17] = test: Biodistribution in blood of B16F0 tumor bearing C57BL/6J mouse at 0.37-0.74 MBq, iv after 6 hrs; format: ADME, organism-based; settings: in vivo; procedure, shortened: as §2
Liver [18] = test: Biodistribution in liver of B16F0 tumor bearing C57BL/6J mouse at 0.37-0.74 MBq, iv after 1 hr; format: ADME, organism-based; settings: in vivo; procedure, shortened: as §2
Blood [19] = test: Biodistribution in blood of B16F0 tumor bearing C57BL/6J mouse at 0.37-0.74 MBq, iv after 1 hr; format: ADME, organism-based; settings: in vivo; procedure, shortened: as §2
Kidney [20] = test: Biodistribution in kidney of B16F0 tumor bearing C57BL/6J mouse at 0.37-0.74 MBq, iv after 1 hr; format: ADME, organism-based; settings: in vivo; procedure, shortened: as §2
Brain [21] = test: Biodistribution in brain of B16F0 tumor bearing C57BL/6J mouse at 0.37-0.74 MBq, iv after 6 hrs; format: ADME, organism-based; settings: in vivo; procedure, shortened: as §2
Brain [22] = test: Biodistribution in brain of B16F0 tumor bearing C57BL/6J mouse at 0.37-0.74 MBq, iv after 1 hr; format: ADME, organism-based; settings: in vivo; procedure, shortened: as §2
Lung [23] = test: Biodistribution in lung of B16F0 tumor bearing C57BL/6J mouse at 0.37-0.74 MBq, iv after 1 hr; format: ADME, organism-based; settings: in vivo; procedure, shortened: as §2
Kidney [24] = test: Biodistribution in kidney of B16F0 tumor bearing C57BL/6J mouse at 0.37-0.74 MBq, iv after 6 hrs; format: ADME, organism-based; settings: in vivo; procedure, shortened: as §2

SMILES	Ki [1]	logD [2]	Ki [3]	Drug uptake [4]	Drug uptake (Heart [5])	Drug uptake (Heart [6])	Drug uptake (Heart [7])	Drug uptake (Brain [8])	Drug uptake (Liver [9])	Drug uptake [10]	Drug uptake (Blood [11])	Drug uptake (Kidney [12])	Drug uptake (Liver [13])	Drug uptake (Lung [14])	Drug uptake (Lung [15])	Drug uptake [16]	Drug uptake (Blood [17])	Drug uptake (Liver [18])	Drug uptake (Blood [19])	Drug uptake (Kidney [20])	further results
COc1cc(NC(C)=O)c(I)cc1C(=O)NCCCCN(C)C(C)C	5.4 µM	0.75	5.2 µM																		
CCN(CC)CCNC(=O)c1cc(I)c(NS(=O)(=O)c2ccc(C)cc2)cc1OC	> 100 µM	1.95	0.65 µM																		
CCN(CC)CCNC(=O)c1cc(I)c(NS(C)(=O)=O)cc1OC	45 µM	0.82	0.8 µM																		
CCCN(CCC)CCCCNC(=O)c1ccc([123I])cc1				6.9 % ID/g	1.9 % ID/g	0.81 % ID/g	0.12 % ID/g	0.04 % ID/g	2.9 % ID/g	6.2 % ID/g	0.08 % ID/g	0.52 % ID/g	33 % ID/g	3.9 % ID/g	0.39 % ID/g	7.5 % ID/g	0.35 % ID/g	49.1 % ID/g	0.52 % ID/g	8.6 % ID/g	Drug uptake (Brain [21]): 0.17 % ID/g; Drug uptake (Brain [22]): 0.5 % ID/g; Drug uptake (Lung [23]): 8.2 % ID/g; Drug uptake (Kidney [24]): 5.4 % ID/g
O=C(NC1CCN(CCO)CC1)c1ccc([123I])cc1				9.2 % ID/g	3.1 % ID/g	0.93 % ID/g	0.49 % ID/g	0.15 % ID/g	5.4 % ID/g	5.9 % ID/g	0.04 % ID/g	1.2 % ID/g	9.2 % ID/g	4.7 % ID/g	1.44 % ID/g	11.7 % ID/g	0.21 % ID/g	17.1 % ID/g	1 % ID/g	10.6 % ID/g	Drug uptake (Brain [21]): 0.46 % ID/g; Drug uptake (Brain [22]): 1 % ID/g; Drug uptake (Lung [23]): 17.8 % ID/g; Drug uptake (Kidney [24]): 3.2 % ID/g
CCCN(CCC)CCCCNC(=O)c1cc([123I])c(NC(C)=O)cc1OC				5.1 % ID/g	0.93 % ID/g	0.49 % ID/g	0.14 % ID/g	0.01 % ID/g	0.64 % ID/g	8 % ID/g	0.15 % ID/g	0.18 % ID/g	1.8 % ID/g	0.8 % ID/g	0.14 % ID/g	6.8 % ID/g	1.1 % ID/g	7.3 % ID/g	1.7 % ID/g	14.1 % ID/g	Drug uptake (Brain [21]): 0.05 % ID/g; Drug uptake (Brain [22]): 0.07 % ID/g; Drug uptake (Lung [23]): 1.7 % ID/g; Drug uptake (Kidney [24]): 1 % ID/g
